Experimental data gathered from unrelated publications.
Each line is one published result; the experiments were not run side by side.
Oprk1: Kappa-type opioid receptor (Oprk1, Mus musculus, UniProt P33534)
BCHE: Cholinesterase (BCHE, Homo sapiens, UniProt P06276)

Compound | target | test | setting | quantity | value
CC(C)[C@H](CN1CCc2ccccc2C1)NC(=O)Cc1c[nH]c2ccccc12 | Oprk1 | ligand displacement, radioligand | 10 µM | inhibition | 90%
COc1cc(/C=C/C(=O)O)ccc1OCc1cn(CC(=O)Nc2ccc(Cl)cc2Cl)nn1 | BCHE | enzyme activity, inhibitor, Ellman | 40 µM | inhibition | 58.2%
CN1CCC[C@H]1c1cccnc1 | Sodium-dependent noradrenaline transporter (SLC6A2, Homo sapiens, UniProt P23975) | ligand displacement | 50 µM | inhibition | 8.2%
COc1cc(/C=C/C(=O)O)ccc1OCc1cn(CC(=O)Nc2cccc(Cl)c2)nn1 | BCHE | enzyme activity, inhibitor, Ellman | 40 µM | inhibition | 15.3%
CC(C)[C@H](CN1CCc2ccccc2C1)NC(=O)c1cccc(-c2cccc(O)c2)c1 | Oprk1 | ligand displacement, radioligand | 10 µM | inhibition | 81%
CC(C)CC(=O)OC[C@H]1O[C@@](C#N)(c2ccc3c(N)ncnn23)[C@H](O)[C@@H]1O | Neuronal acetylcholine receptor; alpha3/beta4 (Homo sapiens, UniProt P30926+P32297) | cell-free assay | 20 µM | inhibition | -5%
[2H]c1c([2H])c([C@]2([2H])CCCN2C(=O)C(C)(C)Oc2ccc3cn[nH]c3c2)c([2H])c([2H])c1C([2H])([2H])[2H] | MAP kinase-interacting serine/threonine-protein kinase 2 (MKNK2, Homo sapiens, UniProt Q9HBH9) | binding, competition with immobilised ligand | 1 µM | remaining binding | 100%
c1cncc([C@@H]2CCCN2)c1 | Muscarinic acetylcholine receptor M5 (CHRM5, Homo sapiens, UniProt P08912) | ligand displacement | 50 µM | inhibition | -2.02%
